Legend:
[1] = target: Recombinant TryR from T. brucei (Trypanosoma brucei brucei, UniProt P39051); test: DTNB-coupled colourimetric TryR screening/potency assay; type: biochemical
[2] = test system: bloodstream form T. brucei brucei single marker; test: Trypanosome growth assay; type: cell-based; conditions: Trypanosoma brucei, 73 h, read-out: EC50 Parasite
Procedure, shortened: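 Bloodstream-form T. b. brucei single marker in HMI9-T with 10% FCS, 2000 cells/well, added to plates pre-stamped with test compound; media-only column as blank. Ten points from 15 μm to 0.5 nm or 50 μm to 2 nm; final DMSO 0.5%. Incubated 69 h at 37°C, 5% CO2, then resazurin (final 50 μm) for 4 h; fluorescence at ex 528/em 590 nm.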

TryR = TryR (Trypanosoma brucei brucei, UniProt P39051); test: Mode of inhibition studies on TryR; type: biochemical; conditions: for Inhibitor constants Ki′: T[S]2 varied, mixed inhibition, second constant; for Mode of inhibiton: TryR, global nonlinear fit of 1/v vs 1/[S] data
Chain of TryR (P39051 whole entry): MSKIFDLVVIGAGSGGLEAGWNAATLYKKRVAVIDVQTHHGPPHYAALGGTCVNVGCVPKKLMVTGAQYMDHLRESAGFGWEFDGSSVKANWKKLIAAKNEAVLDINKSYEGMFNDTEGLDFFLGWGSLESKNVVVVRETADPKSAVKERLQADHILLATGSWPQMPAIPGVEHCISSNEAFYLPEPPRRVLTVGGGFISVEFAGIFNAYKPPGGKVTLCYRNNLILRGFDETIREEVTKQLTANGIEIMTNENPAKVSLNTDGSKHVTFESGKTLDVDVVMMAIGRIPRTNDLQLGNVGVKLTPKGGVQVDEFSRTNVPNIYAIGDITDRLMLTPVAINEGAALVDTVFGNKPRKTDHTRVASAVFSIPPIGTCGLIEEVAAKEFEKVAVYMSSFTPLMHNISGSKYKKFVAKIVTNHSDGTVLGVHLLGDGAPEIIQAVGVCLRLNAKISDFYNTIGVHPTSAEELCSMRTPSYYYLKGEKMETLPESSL
Procedure, shortened: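 TryR with 150 μm NADPH, 50 μm DTNB, 20 mU/mL enzyme in 40 mm HEPES, 1 mm EDTA, pH 7.4. Three test-compound levels plus an inhibitor-free row. Started with T[S]2 over 12 points, 500 to 5.8 μm. NADPH was also varied at fixed T[S]2. Rates from linear A412 rise, inspected as 1/v vs 1/[S], then globally fitted to competitive, mixed or uncompetitive equations.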

[3] = target: T1, human glutathione reductase (Homo sapiens, UniProt P00390); test: Glutathione reductase; type: biochemical
T1 sequence (P00390 44-522): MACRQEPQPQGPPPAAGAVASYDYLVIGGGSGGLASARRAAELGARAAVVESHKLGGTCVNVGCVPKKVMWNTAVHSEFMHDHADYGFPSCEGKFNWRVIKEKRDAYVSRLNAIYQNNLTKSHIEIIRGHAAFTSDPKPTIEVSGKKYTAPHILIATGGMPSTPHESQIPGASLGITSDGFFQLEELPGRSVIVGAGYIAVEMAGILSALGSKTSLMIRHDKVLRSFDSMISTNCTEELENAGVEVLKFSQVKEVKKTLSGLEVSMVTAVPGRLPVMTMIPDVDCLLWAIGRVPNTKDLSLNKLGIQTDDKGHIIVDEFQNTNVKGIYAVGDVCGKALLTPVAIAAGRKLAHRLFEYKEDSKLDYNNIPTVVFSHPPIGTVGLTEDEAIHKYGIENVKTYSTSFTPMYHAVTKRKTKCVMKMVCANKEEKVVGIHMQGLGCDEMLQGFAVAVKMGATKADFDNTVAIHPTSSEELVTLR

Chain of Recombinant TryR from T. brucei (P39051 whole entry): as the sequence (P39051 whole entry) above

IC50 [1] [µM]	Ki (TryR) [µM]	Inhibitor constants Ki′ (TryR) [µM]	Mode of inhibiton (TryR)	IC50 [3] [µM]	SMILES	EC50 [2] [µM]
5.7					Cc1ccc(-c2cc(C(=O)NCCN(C)C)c3ccc(Br)cc3n2)o1 [Compound 9, 7-Bromo-N-(2-(dimethylamino)ethyl)-2-(5-methylfuran-2-yl)quinoline-4-carboxamide]	
32.4					CN(C)CCNC(=O)c1cc(-c2ccco2)nc2ccc(Br)cc12 [Compound 20, 6-Bromo-N-(2-(dimethylamino)ethyl)-2-(furan-2-yl)quinoline-4-carboxamide]	
4.7	2 ± 0.1	3.0 ± 0.2	linear mixed	33.4	Cc1ccc(-c2cc(C(=O)NCc3ccccn3)c3cc(Br)ccc3n2)o1 [Compound 5, 6-Bromo-2-(5-methylfuran-2-yl)-N-(pyridin-2-ylmethyl)quinoline-4-carboxamide]	18.7
> 100					Cc1ccc(-c2cc(C(=O)NCCN(C)C)c3cc(F)ccc3n2)o1 [Compound 26, N-(2-(dimethylamino)ethyl)-6-fluoro-2-(5-methylfuran-2-yl)quinoline-4-carboxamide]	
> 100					Cc1ccc(-c2cc(C(=O)NCCc3ccccc3)c3cc(Br)ccc3n2)o1 [Compound 25, 6-bromo-2-(5-methylfuran-2-yl)-N-phenethylquinoline-4-carboxamide]	
4.2	3 ± 0.2	4.3 ± 0.3	linear mixed	74.2	Cc1ccc(-c2cc(C(=O)NCCN3CCOCC3)c3cc(Br)ccc3n2)o1 [Compound 4, 6-Bromo-2-(5-methylfuran-2-yl)-N-(2-morpholinoethyl)quinoline-4-carboxamide]	25.6
3.1					Cc1ccc(-c2cc(C(=O)NCCN(C)C)c3cc(Cl)ccc3n2)o1 [Compound 8, 6-Chloro-N-(2-(dimethylamino)ethyl)-2-(5-methylfuran-2-yl)quinoline-4-carboxamide]	
1.2					Cc1ccc(-c2cc(C(=O)NCC[N+](C)(C)C)c3cc(Br)ccc3n2)o1 [Compound 3, 6-Bromo-N,N,N-trimethyl-2-(2-(5-methylfuran-2-yl)quinoline-4-carboxamido)ethanaminium iodide]	> 50
5.8					Cc1ccc(-c2cc(C(=O)NCCN(C)C)c3cccc(Br)c3n2)o1 [Compound 10, 8-Bromo-N-(2-(dimethylamino)ethyl)-2-(5-methylfuran-2-yl)quinoline-4-carboxamide]	19.2
> 100					Cc1ccc(-c2cc(C(=O)NCCN(C)C)c3cc(Br)ccc3n2)s1 [Compound 22, 6-Bromo-N-(2-(dimethylamino)ethyl)-2-(5-methylthiophen-2-yl)quinoline-4-carboxamide]	
1.7	1.6 ± 0.2	3.2 ± 0.3	linear mixed	> 100	Cc1ccc(-c2cc(C(=O)NCCN(C)C)c3cc(Br)ccc3n2)o1 [Compound 1, 6-Bromo-N-(2-(dimethylamino)ethyl)-2-(5-methylfuran-2-yl)quinoline-4-carboxamide]	10.3
1.1					CNCCNC(=O)c1cc(-c2ccc(C)o2)nc2ccc(Br)cc12 [Compound 2, 6-Bromo-N-(2-(methylamino)ethyl)-2-(5-methylfuran-2-yl)quinoline-4-carboxamide]	6
12.1					Cc1ccc(-c2cc(C(=O)NCc3ccccn3)c3ccccc3n2)o1 [Compound 11, 2-(5-Methylfuran-2-yl)-N-(pyridin-2-ylmethyl)quinoline-4-carboxamide]	
> 100					Cc1ccc(-c2cc(C(=O)NCc3ccccc3)c3cc(Br)ccc3n2)o1 [Compound 15, N-Benzyl-6-bromo-2-(5-methylfuran-2-yl)quinoline-4-carboxamide]	
14.4					Cc1ccc(-c2cc(C(=O)NCCN(C)C)c3ccccc3n2)o1 [Compound 12, N-(2-(Dimethylamino)ethyl)-2-(5-methylfuran-2-yl)quinoline-4-carboxamide]	32.1

Source: PMC2855869 (Chemmedchem, 2009)
